In ChEMBL document CHEMBL3865805, “Discovery and antiplatelet activity of a selective PI3Kβ inhibitor (MIPS-9922)” (Eur J Med Chem, 2016):
Active and inactive are the calls of the source. The rule behind the calls is not given here.

Assays:
[1] = biological target: T1, Phosphatidylinositol 4,5-bisphosphate 3-kinase catalytic subunit delta isoform (Homo sapiens, UniProt O00329); assay: Inhibition of PI3Kdelta (unknown origin) expressed in baculovirus-infected fall armyworm sf21 cells co-expressing p85 by kinase-glo luminescence assay
T1 sequence (O00329 whole entry): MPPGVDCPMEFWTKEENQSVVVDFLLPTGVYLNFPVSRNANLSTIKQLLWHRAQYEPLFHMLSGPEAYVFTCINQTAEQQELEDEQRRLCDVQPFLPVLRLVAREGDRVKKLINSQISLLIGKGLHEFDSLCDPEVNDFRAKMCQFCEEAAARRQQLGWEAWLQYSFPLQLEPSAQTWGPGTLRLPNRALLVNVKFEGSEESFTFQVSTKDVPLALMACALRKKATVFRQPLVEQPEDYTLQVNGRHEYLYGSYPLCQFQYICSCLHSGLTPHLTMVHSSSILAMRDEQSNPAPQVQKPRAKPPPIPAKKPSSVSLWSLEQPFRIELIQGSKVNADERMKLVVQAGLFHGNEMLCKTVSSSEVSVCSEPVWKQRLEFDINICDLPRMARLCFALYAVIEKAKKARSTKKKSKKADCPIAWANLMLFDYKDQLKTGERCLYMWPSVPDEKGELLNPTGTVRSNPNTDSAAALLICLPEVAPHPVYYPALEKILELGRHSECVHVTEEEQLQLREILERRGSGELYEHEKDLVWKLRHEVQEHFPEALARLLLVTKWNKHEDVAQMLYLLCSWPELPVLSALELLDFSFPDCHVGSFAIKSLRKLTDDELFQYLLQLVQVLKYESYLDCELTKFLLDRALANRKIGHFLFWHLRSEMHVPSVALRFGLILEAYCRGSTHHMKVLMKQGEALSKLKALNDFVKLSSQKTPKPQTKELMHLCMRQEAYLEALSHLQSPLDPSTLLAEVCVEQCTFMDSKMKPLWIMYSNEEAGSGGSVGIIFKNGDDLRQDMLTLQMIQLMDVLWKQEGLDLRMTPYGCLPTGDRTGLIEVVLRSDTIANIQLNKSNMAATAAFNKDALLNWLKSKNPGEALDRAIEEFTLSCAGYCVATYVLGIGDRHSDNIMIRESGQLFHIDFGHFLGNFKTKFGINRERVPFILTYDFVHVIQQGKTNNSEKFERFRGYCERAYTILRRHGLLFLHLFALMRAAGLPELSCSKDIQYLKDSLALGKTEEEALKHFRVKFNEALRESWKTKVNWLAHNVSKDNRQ
In short: (§1)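 Recombinant p110 isoforms made by baculovirus in Sf21 cells. Kinase activity read by Kinase-Glo luminescence at 10 µM ATP. IC50 taken as the mean of at least two duplicate experiments.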

[2] = biological target: T2, Phosphatidylinositol 4,5-bisphosphate 3-kinase catalytic subunit beta isoform (Homo sapiens, UniProt P42338); assay: Inhibition of PI3Kbeta (unknown origin) expressed in baculovirus-infected fall armyworm sf21 cells co-expressing p85 by kinase-glo luminescence assay; in short: as §1
Target sequence in this assay (P42338 whole entry, canonical isoform): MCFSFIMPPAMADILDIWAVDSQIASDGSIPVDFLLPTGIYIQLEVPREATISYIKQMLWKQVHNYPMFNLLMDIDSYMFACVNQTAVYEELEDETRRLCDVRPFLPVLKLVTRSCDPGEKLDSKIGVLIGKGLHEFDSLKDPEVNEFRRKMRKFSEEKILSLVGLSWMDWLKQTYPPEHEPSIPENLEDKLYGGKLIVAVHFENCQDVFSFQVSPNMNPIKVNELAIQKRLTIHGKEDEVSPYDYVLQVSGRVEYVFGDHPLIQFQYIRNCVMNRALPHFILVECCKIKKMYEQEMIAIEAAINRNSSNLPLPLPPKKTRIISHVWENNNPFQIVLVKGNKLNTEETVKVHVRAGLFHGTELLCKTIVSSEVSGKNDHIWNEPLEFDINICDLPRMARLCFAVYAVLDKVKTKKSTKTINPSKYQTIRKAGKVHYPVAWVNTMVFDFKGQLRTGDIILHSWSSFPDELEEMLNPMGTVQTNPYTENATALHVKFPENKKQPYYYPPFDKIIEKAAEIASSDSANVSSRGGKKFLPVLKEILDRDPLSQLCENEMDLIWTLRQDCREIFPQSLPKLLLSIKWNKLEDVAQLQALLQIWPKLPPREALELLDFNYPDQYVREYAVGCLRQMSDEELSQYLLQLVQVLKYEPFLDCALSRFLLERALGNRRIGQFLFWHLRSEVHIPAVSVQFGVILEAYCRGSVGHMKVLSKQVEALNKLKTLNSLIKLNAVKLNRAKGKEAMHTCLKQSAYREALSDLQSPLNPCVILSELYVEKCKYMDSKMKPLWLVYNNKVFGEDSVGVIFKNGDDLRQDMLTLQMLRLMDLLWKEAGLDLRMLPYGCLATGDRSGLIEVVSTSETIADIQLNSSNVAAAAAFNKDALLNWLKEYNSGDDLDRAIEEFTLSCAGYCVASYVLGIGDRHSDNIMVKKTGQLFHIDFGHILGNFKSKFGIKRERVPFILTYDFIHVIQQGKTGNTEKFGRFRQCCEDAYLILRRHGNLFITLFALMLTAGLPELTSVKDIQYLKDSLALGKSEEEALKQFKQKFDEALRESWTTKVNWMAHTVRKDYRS

[3] = Inhibition of PI3Kbeta in human washed platelets assessed as suppression of TRAP-induced platelet aggregation at 10 to 1000 nM preincubated for 5 mins followed by TRAP stimulation after 10 mins by light transmission aggregometric analysis
[4] = biological target: T2, Phosphatidylinositol 4,5-bisphosphate 3-kinase catalytic subunit beta isoform; assay: Inhibition of PI3Kbeta in human washed platelets assessed as suppression of ADP-induced platelet aggregation preincubated for 5 mins followed by ADP stimulation after 10 mins by light transmission aggregometric analysis
In short: (§2)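 Washed human platelets in a conventional aggregometer. Aggregation induced by ADP; IC50 taken from the dose-response curve.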
Target sequence in this assay (P42338 whole entry, looked up, canonical isoform): as the sequence (P42338 whole entry, canonical isoform) above

[5] = system: Platelet; assay: […] activity in human washed platelets assessed as […] ADP-induced platelet aggregation at 10 to 1000 nM preincubated for 5 mins followed by ADP stimulation after 10 mins by light transmission aggregometric analysis; assay type: functional, cell-based
[6] = biological target: T2, Phosphatidylinositol 4,5-bisphosphate 3-kinase catalytic subunit beta isoform; assay: Inhibition of PI3Kbeta in human washed platelets assessed as suppression of ADP-induced platelet aggregation at 1 to 1000 nM preincubated for 5 mins followed by ADP stimulation after 10 mins by light transmission aggregometric analysis; in short: as §2
Target sequence in this assay (P42338 whole entry, looked up, canonical isoform): as the sequence (P42338 whole entry, canonical isoform) above

[7] = biological target: T2, Phosphatidylinositol 4,5-bisphosphate 3-kinase catalytic subunit beta isoform; assay: Inhibition of PI3Kbeta in human washed platelets assessed as suppression of ADP-induced platelet aggregation at 0.5 uM preincubated for 5 mins followed by 25 uM ADP stimulation after 10 mins by light transmission aggregometric analysis
In short: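 Washed human platelets in an aggregometer. Inhibitor at 0.5 µM. Aggregation induced by 5, 10 or 25 µM ADP; percent inhibition read.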
Target sequence in this assay (P42338 whole entry, looked up, canonical isoform): as the sequence (P42338 whole entry, canonical isoform) above

[8] = Drug level in iv dosed rat serum after 5 mins by LC-MS analysis; assay type: ADME, organism-based; details: read-out: Drug uptake
[9] = Drug level in iv dosed rat serum after 60 mins by LC-MS analysis; assay type: ADME, organism-based; details: read-out: Drug uptake
[10] = system: Platelet; assay: Antiplatelet activity against human washed platelets assessed as reduction in shear-induced stationary platelet adhesionto vWF matrix at 2 uM preincubated for 5 mins followed by blood perfusion after 4 mins; assay type: functional, cell-based
In short: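 Human whole blood, anticoagulated, perfused over a vWf matrix at 1800 s^-1 for 4 min; stationary platelet adhesion scored. Vehicle DMSO 0.25% taken as 100%. Drug tested up to 5 µM. t test against 0.1 µM drug.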

| IC50 [1] [nM] | IC50 [2] [nM] | SMILES | other results |
| --- | --- | --- | --- |
| 740 | 3200 | C[C@@H](N)C(=O)N1CCC(c2nc(N3CCOCC3)nc(-n3c(C(F)F)nc4ccccc43)n2)CC1 |  |
|  |  | O=C([C@@H]1CCCN1)N1CCN(c2nc(N3CCOCC3)nc(-n3c(C(F)F)nc4ccccc43)n2)CC1 | inhibition [3]: Active; inhibition [4]: Dose-dependent effect |
|  | 554 | NC1CCCN(c2nc(N3CCOCC3)nc(-n3c(C(F)F)nc4ccccc43)n2)C1 (stereo not drawn) |  |
|  | 1210 | NCC(=O)NC1CCCN(c2nc(N3CCOCC3)nc(-n3c(C(F)F)nc4ccccc43)n2)C1 (stereo not drawn) |  |
|  | 1060 | NCC(=O)N1CCC(Nc2nc(N3CCOCC3)nc(-n3c(C(F)F)nc4ccccc43)n2)CC1 |  |
| 330 | 3210 | O=C(C1CCNCC1)N1CCN(c2nc(N3CCOCC3)nc(-n3c(C(F)F)nc4ccccc43)n2)CC1 |  |
|  | 428 | NCC(=O)NCC1CCN(c2nc(N3CCOCC3)nc(-n3c(C(F)F)nc4ccccc43)n2)CC1 |  |
|  |  | NCCCC[C@H](N)C(=O)N1CCN(c2nc(N3CCOCC3)nc(-n3c(C(F)F)nc4ccccc43)n2)CC1 | Activity [5]: Active |
|  | 955 | NC1CCN(c2nc(N3CCOCC3)nc(-n3c(C(F)F)nc4ccccc43)n2)CC1 |  |
| 17000 | 1800 | N[C@@H](CC(=O)N1CCN(c2nc(N3CCOCC3)nc(-n3c(C(F)F)nc4ccccc43)n2)CC1)c1ccccc1 |  |
| 12 | 36 | O=C([C@H]1CCCN1)N1CCN(c2nc(N3CCOCC3)nc(-n3c(C(F)F)nc4ccccc43)n2)CC1 | inhibition [3]: Active; inhibition [4]: Dose-dependent effect |
| 1000 | 190 | NCCC1CCN(c2nc(N3CCOCC3)nc(-n3c(C(F)F)nc4ccccc43)n2)CC1 | inhibition [3]: Active; inhibition [6]: Active |
|  | 1330 | NCC(=O)NC1CCN(c2nc(N3CCOCC3)nc(-n3c(C(F)F)nc4ccccc43)n2)CC1 |  |
|  |  | C[C@H](N)C(=O)N1CCN(c2nc(N3CCOCC3)nc(-n3c(C(F)F)nc4ccccc43)n2)CC1 | inhibition [6]: Active |
|  | 521 | CC(=O)NC1CCN(c2nc(N3CCOCC3)nc(-n3c(C(F)F)nc4ccccc43)n2)CC1 |  |
|  |  | Cc1cc(C(C)Nc2ccccc2)c2nc(N3CCOCC3)cc(=O)n2c1 (stereo not drawn) | inhibition [7]: Active; concentration at 5 min [8]: 2000 nM; concentration at 1 h [9]: 200 nM; inhibition [10]: Active |
| 9100 | > 10000 | CC(C)C[C@H](N)CC(=O)N1CCN(c2nc(N3CCOCC3)nc(-n3c(C(F)F)nc4ccccc43)n2)CC1 |  |
|  | 2000 | O=C(C1CCCN1)N1CCC(c2nc(N3CCOCC3)nc(-n3c(C(F)F)nc4ccccc43)n2)CC1 (single isomer, unassigned) |  |
| 120 | 360 | NCC(=O)N1CCC(c2nc(N3CCOCC3)nc(-n3c(C(F)F)nc4ccccc43)n2)CC1 |  |
|  | 2110 | FC(F)c1nc2ccccc2n1-c1nc(NC2CCNCC2)nc(N2CCOCC2)n1 |  |
|  | 811 | NCC1CCN(c2nc(N3CCOCC3)nc(-n3c(C(F)F)nc4ccccc43)n2)CC1 |  |
| 1090 | 540 | C[C@H](N)C(=O)N1CCC(c2nc(N3CCOCC3)nc(-n3c(C(F)F)nc4ccccc43)n2)CC1 |  |
